ChEMBL document CHEMBL1765035, “Radiosynthesis and in vivo evaluation of 1-[18F]fluoroelacridar as a positron emission tomography tracer for P-glycoprotein and breast cancer resistance protein” (Bioorg Med Chem, 2011)

Key:
[1] = Drug uptake in Sprague-Dawley rat humerus after 1.8 mins in presence of 5 mg/kg elacridar; assay type: ADME, organism-based; parameters: dose 5 mg/kg; conditions: in vivo, 0.03 h
In short: (§1)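 Isoflurane-anaesthetised female Sprague Dawley rats (n=3, warmed about 38°C), femoral catheters. [18F] tracer given i.v. (33±3 MBq), followed by a dynamic 150 min microPET scan. […] Whole brain or humerus outlined on summation images; time-activity curves given as SUV (mean±SD).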

[2] = Ratio of drug level in brain to blood in Mdr1a/b(-/-)/Bcrp1(-/-) mouse; assay type: ADME, tissue-based
In short: (§2)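 Female FVB wild-type and Mdr1a/b(−/−)Bcrp1(−/−) mice (n=3 each), isoflurane-anaesthetised. [18F] tracer given via tail vein (6±1 MBq), 60 min dynamic microPET. Brain SUV at 50-60 min divided by whole-blood SUV; blood taken retro-orbitally at scan end and gamma-counted. Groups compared by 2-tailed t-test.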

[3] = tested on: Plasma; test: Drug concentration in Sprague-Dawley rat plasma assessed as radiometabolites at 74 +/- 23 MBq after 20 mins by SPE assay relative to total plasma concentration; assay type: ADME, cell-free
In short: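 Female Sprague-Dawley rats (n=3) under isoflurane, given i.v. [18F]-tracer (74±23 MBq, 17.2±3.9 nmol or 37±10 μg/kg unlabelled) without PET imaging. Arterial blood was drawn at 10, 20 and 30 min, with a terminal sample at 40 min. Plasma was obtained by centrifugation (3000×g, 5 min) and run through solid-phase extraction. The plasma, H2O and MeOH fractions were gamma-counted. Polar radiometabolites (fractions 1+2) are given as % of total plasma activity.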

[4] = Drug uptake in Sprague-Dawley rat humerus after 140 mins in presence of 5 mg/kg elacridar; assay type: ADME, organism-based; parameters: dose 5 mg/kg; conditions: in vivo; in short: as §1
[5] = tested on: Brain; test: Drug uptake in Sprague-Dawley rat brain at 33 +/- 3 MBq, iv administered 60 mins before 5 mg/kg, iv elacridar injection measured after 140 mins; assay type: ADME, organism-based; parameters: dose 5 mg/kg, route intravenous; conditions: in vivo; in short: as §1
[6] = Ratio of drug level in brain to blood in wild-type mouse; assay type: ADME, tissue-based; in short: as §2
[7] = tested on: Plasma; test: Drug concentration in Sprague-Dawley rat plasma assessed as radiometabolites at 74 +/- 23 MBq after 30 mins by SPE assay relative to total plasma concentration; assay type: ADME, cell-free; conditions: 0.5 h
In short: (§3)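 Female Sprague Dawley rats (n=3, isoflurane, no PET) given [18F] tracer i.v. (74±23 MBq). Blood drawn at 10, 20, 30 min and terminally at 40 min. Plasma centrifuged and run through SPE. Polar radiometabolites are counted as fractions 1+2 by gamma counter, as % of total plasma activity. At 40 min the MeOH fraction also went to reversed-phase HPLC.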

[8] = tested on: Brain; test: Drug uptake in Sprague-Dawley rat brain at 33 +/- 3 MBq, iv administered 60 mins before 5 mg/kg, iv elacridar injection measured after 25 mins; assay type: ADME, organism-based; parameters: dose 5 mg/kg, route intravenous; conditions: in vivo; in short: as §1
[9] = tested on: Brain; test: Drug uptake in Sprague-Dawley rat brain at 33 +/- 3 MBq, iv administered 60 mins before 5 mg/kg, iv elacridar injection measured after 0.9 to 1.3 mins; assay type: ADME, organism-based; parameters: dose 5 mg/kg, route intravenous; conditions: in vivo; in short: as §1
[10] = tested on: Plasma; test: Drug concentration in Sprague-Dawley rat plasma assessed as radiometabolites at 74 +/- 23 MBq after 10 mins by SPE assay relative to total plasma concentration; assay type: ADME, cell-free; in short: as §3
[11] = tested on: Plasma; test: Drug concentration in Sprague-Dawley rat plasma assessed as radiometabolites at 74 +/- 23 MBq after 40 mins by SPE assay relative to total plasma concentration; assay type: ADME, cell-free; in short: as §3
[12] = tested on: Brain; test: Drug uptake in Sprague-Dawley rat brain after 40 mins by reversed-phase HPLC; assay type: ADME, tissue-based; conditions: in vivo
In short: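 Same rat group (n=3) injected i.v. with [18F] tracer and sacrificed at 40 min. Brain washed with ice-cold H2O, homogenized in 0.9% NaCl and extracted with CH3CN. Supernatant diluted 1:1 with 0.1% TFA and analysed by reversed-phase HPLC with UV 257 nm and radioactivity detection. Value is unchanged tracer as % of total brain radioactivity.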

[13] = Inhibition of human Pgp overexpressed in […]-MDR1 cells assessed as inhibition of R123 efflux after 60 mins; assay type: cell-based, MDCK-II; conditions: 1 h
[14] = tested on: MDCK-II; conditions: Homo sapiens, 3.7 uM

COc1cc2c(cc1OC)CN(CCc1ccc(NC(=O)c3ccc([18F])c4c(=O)c5cccc(OC)c5[nH]c34)cc1)CC2
SUV [1]: 1.42
Kp [2]: 11.6
Cp [3]: 6%
SUV [4]: 4.59
SUV [5]: 1.14
Kp [6]: 1.5
Cp [7]: 12%
SUV [8]: 0.14
SUV [9]: 0.46
Cp [10]: 6%
Cp [11]: 13%
Drug uptake [12]: 93%

COc1cc2c(cc1OC)CN(CCc1ccc(NC(=O)c3ccc(F)c4c(=O)c5cccc(OC)c5[nH]c34)cc1)CC2
IC50 [13]: 1700 nM

COc1cc2c(cc1OC)CN(CCc1ccc(NC(=O)c3cc(F)cc4c(=O)c5cccc(OC)c5[nH]c34)cc1)CC2
IC50 [13]: 600 nM

COc1cc2c(cc1OC)CN(CCc1ccc(NC(=O)c3ccc([N+](=O)[O-])c4c(=O)c5cccc(OC)c5[nH]c34)cc1)CC2
IC50 [13]: 1600 nM

COc1cc2c(cc1OC)CN(CCc1ccc(NC(=O)c3cccc4c(=O)c5cccc(OC)c5[nH]c34)cc1)CC2
inhibition [14]: 100%

COc1cc2c(cc1OC)CN(CCc1ccc(NC(=O)c3ccc(Cl)c4c(=O)c5cccc(OC)c5[nH]c34)cc1)CC2
IC50 [13]: 3800 nM

COc1cc2c(cc1OC)CN(CCc1ccc(NC(=O)c3cc(Cl)cc4c(=O)c5cccc(OC)c5[nH]c34)cc1)CC2
IC50 [13]: 1400 nM
